Source: ChEMBL document CHEMBL3352149, “Promiscuity and selectivity in covalent enzyme inhibition: a systematic study of electrophilic fragments” (J Med Chem, 2014)

Key:
[1] = system: Escherichia coli; assay: Inhibition of wild-type Escherichia coli MurB compound preincubated for 10 mins before substrate addition at 25 uM measured after 15 mins by LC-MS method
Method in brief: (§1)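 E. coli wild-type enzyme (4 nM) was preincubated with 25 μM compound for 10 min at 37 °C. Enzymatically generated nucleotide-sugar substrate (~200 μM) plus ATP (~200 μM), or NADPH 200 μM for MurB, was added for 10 min. Reactions were started with amino-acid cosubstrate (MurC–F) or EP-UNAG (MurB), run 15 min at 37 °C, and quenched with formic acid. Product was measured by negative-ESI LC-MS EIC peak area. MgCl2: MurC 10, MurD/E 2, MurF 5 mM; MurB had 5 mM KCl. All in 50 mM NH4HCO3, 0.07% BSA, 1% DMSO; triplicate.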

[2] = system: Escherichia coli; assay: Inhibition of Escherichia coli MetAP at 25 uM after 20 mins by HPLC analysis
Method in brief: (§2)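 Endpoint assay. Enzyme (50 nM) was preincubated with 25 μM compound for 20 min at 37 °C in 50 mM Tris pH 7.5, 100 mM NaCl, 100 μM CoCl2, 0.075% BSA. MGMM substrate (400 μM) was then added for 15 min (human MetAP-1) or 20 min (E. coli MetAP). Reactions were stopped with TFA. GMM product was quantified by RP-HPLC, UV 214 nm. Triplicate.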

[3] = GSH reactivity of the compound assessed as adducts formation by RP-HPLC analysis
Method in brief: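 Fresh aqueous glutathione (10 mM solution) was added to 50 mM Tris-maleate buffer, pH 7.5. The reaction was started with compound from 10 mM DMSO stock (final 250 μM). Mixtures were followed by reversed-phase HPLC on an ODS column with a gradient to 100% B; rate constants are given in l·mol⁻¹·s⁻¹.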

[4] = target: Methionine aminopeptidase 1 (Homo sapiens) (UniProt P53582); assay: Inhibition of human MetAP at 25 uM after 20 mins by HPLC analysis; method in brief: as §2
[5] = system: Escherichia coli; assay: Inhibition of wild-type Escherichia coli MurF compound preincubated for 10 mins before substrate addition at 25 uM measured after 15 mins by LC-MS method; method in brief: as §1
[6] = system: Escherichia coli; assay: Inhibition of wild-type Escherichia coli MurA compound preincubated for 10 mins before substrate addition at 25 uM measured after 15 mins by LC-MS method
[7] = target: Genome polyprotein (dengue virus type 2) (UniProt P12823); assay: Inhibition of Dengue virus serotype 2 NS2B-NS3 protease at 50 uM
[8] = target: Genome polyprotein (West Nile virus) (UniProt P06935); assay: Inhibition of West Nile virus NS2B-NS3 protease at 50 uM
Sequence of Genome polyprotein (West Nile virus) (P06935 whole entry): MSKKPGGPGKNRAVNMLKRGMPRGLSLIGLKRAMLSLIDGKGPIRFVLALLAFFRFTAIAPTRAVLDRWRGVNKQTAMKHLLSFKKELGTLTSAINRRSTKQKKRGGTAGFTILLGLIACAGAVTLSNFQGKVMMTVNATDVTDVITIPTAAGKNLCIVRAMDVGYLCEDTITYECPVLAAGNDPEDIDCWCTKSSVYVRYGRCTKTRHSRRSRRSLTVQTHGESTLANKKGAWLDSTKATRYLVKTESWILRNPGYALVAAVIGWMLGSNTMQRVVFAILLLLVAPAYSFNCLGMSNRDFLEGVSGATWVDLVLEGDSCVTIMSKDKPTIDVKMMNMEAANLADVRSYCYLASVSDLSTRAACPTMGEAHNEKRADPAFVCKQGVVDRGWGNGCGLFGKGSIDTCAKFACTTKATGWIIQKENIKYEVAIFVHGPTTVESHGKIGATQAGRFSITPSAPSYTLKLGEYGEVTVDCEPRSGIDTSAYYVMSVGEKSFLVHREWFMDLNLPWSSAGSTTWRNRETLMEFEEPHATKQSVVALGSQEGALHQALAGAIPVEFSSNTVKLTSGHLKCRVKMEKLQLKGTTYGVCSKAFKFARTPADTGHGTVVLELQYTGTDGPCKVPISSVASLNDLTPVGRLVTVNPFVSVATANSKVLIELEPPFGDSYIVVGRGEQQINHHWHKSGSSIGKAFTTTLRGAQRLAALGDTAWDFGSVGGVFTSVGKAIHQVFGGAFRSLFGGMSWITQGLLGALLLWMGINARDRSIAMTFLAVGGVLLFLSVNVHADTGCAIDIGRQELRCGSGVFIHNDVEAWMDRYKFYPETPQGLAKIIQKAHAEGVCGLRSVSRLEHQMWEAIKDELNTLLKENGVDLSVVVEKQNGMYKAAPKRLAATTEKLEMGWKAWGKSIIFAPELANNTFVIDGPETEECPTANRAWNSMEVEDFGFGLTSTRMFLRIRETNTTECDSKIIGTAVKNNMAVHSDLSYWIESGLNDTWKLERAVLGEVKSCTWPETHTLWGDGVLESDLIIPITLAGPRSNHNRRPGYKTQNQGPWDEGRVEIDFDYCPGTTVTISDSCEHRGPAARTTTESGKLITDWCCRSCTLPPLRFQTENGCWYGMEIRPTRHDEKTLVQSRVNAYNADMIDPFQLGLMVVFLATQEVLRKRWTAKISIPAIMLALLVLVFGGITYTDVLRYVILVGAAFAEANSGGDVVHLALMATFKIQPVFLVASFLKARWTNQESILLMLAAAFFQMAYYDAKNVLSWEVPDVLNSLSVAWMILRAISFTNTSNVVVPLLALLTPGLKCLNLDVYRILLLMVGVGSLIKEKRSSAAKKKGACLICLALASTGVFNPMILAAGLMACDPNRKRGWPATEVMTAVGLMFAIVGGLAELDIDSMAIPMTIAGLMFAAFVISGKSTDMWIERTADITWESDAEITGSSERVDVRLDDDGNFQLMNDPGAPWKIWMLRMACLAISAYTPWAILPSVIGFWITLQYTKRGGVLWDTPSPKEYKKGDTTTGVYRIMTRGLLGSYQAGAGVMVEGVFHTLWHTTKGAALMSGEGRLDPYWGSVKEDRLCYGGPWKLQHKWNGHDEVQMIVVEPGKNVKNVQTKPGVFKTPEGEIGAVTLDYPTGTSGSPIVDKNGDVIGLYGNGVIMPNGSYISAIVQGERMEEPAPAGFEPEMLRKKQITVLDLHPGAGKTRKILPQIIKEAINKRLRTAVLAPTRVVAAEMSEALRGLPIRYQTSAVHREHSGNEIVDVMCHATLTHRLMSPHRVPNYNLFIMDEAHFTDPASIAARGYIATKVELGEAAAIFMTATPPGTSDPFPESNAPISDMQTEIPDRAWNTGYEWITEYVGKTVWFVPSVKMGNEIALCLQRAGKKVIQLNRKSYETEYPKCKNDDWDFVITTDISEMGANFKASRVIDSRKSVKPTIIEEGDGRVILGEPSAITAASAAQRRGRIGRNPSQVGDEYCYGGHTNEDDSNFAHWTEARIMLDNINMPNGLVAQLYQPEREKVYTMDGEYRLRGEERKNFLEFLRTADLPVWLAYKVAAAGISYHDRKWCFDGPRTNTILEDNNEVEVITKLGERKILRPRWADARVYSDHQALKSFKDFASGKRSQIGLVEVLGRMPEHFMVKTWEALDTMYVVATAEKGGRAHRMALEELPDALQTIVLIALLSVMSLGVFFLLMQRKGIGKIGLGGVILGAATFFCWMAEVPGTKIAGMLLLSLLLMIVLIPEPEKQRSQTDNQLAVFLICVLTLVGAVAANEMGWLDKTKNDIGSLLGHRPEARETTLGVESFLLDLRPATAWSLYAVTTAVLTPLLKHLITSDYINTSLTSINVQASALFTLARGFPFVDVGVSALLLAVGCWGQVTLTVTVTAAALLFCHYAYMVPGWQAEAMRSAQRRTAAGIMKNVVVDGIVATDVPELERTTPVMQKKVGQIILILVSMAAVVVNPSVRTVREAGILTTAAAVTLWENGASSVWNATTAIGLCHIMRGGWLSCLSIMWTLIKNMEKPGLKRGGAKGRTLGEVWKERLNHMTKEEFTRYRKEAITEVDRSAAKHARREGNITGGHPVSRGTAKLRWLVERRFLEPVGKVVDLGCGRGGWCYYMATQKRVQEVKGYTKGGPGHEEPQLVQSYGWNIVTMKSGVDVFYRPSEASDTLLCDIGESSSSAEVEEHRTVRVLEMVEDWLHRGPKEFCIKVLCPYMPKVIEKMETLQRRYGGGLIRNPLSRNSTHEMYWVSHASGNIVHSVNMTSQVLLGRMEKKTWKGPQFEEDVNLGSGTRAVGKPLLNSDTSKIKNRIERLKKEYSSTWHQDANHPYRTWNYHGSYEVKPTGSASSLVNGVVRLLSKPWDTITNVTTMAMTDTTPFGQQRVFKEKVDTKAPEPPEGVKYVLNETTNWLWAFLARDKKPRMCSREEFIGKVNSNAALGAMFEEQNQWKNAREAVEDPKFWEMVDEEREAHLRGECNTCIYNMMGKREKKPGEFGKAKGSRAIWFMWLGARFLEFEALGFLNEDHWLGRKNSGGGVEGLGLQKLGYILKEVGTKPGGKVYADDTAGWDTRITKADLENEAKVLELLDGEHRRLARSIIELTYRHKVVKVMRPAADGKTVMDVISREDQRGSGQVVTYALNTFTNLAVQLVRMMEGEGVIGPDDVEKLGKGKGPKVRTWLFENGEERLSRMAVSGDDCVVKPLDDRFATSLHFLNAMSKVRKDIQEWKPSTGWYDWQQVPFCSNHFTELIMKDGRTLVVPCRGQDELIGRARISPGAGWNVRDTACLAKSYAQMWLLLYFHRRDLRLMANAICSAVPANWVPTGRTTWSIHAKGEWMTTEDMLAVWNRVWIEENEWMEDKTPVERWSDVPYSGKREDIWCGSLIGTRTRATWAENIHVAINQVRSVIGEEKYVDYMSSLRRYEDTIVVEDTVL

[9] = system: Escherichia coli; assay: Inhibition of wild-type Escherichia coli MurC compound preincubated for 10 mins before substrate addition at 25 uM measured after 15 mins by LC-MS method; method in brief: as §1
[10] = system: Escherichia coli; assay: Inhibition of wild-type Escherichia coli MurD compound preincubated for 10 mins before substrate addition at 25 uM measured after 15 mins by LC-MS method; method in brief: as §1
[11] = system: Escherichia coli; assay: Inhibition of wild-type Escherichia coli MurE compound preincubated for 10 mins before substrate addition at 25 uM measured after 15 mins by LC-MS method; method in brief: as §1
[12] = target: Prothrombin (Bos taurus) (UniProt P00735); assay: Inhibition of Bovine thrombin using Boc-Val-Pro-Arg-AMC as substrate compound preincubated at 25 uM for 15 mins by fluorescence assay
Method in brief: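 Bovine thrombin (final 10 nM) was preincubated 15 min with 25 μM compound in 50 mM Tris-HCl pH 7.5, 150 mM NaCl, 0.05% Tween 20. The reaction was started with Boc-Val-Pro-Arg-AMC (50 μM final). Fluorescence (ex 355/em 460 nm) was monitored continuously for 10 min; activity taken as slope (RFU/s). Triplicate.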

Compound	inhibition [1] [%]	inhibition [2] [%]	inhibition [4] [%]	inhibition [5] [%]	inhibition [6] [%]	inhibition [7] [%]	inhibition [8] [%]	inhibition [9] [%]	inhibition [10] [%]	inhibition [11] [%]	inhibition [12] [%]	Activity [3] [L/mol/s]
O=C(CCl)Nc1ccc([N+](=O)[O-])cc1	< 15	< 15	< 15	< 15	< 15	< 15	< 15	< 15	< 15	< 15	< 15	< 0.1
CNC(=O)CC#N	< 15	< 15	< 15	< 15	< 15	< 15	< 15	< 15	< 15	< 15	< 15	< 0.1
COc1ccc(NC(=O)CCl)cc1	< 15	< 15	< 15	< 15	< 15	< 15	< 15	< 15	< 15	< 15	< 15	< 0.1
C=CCNc1ccc(C)cc1	< 15	< 15	< 15	15	< 15	< 15	< 15	< 15	< 15	< 15	< 15	< 0.1
CCCCC(N)C(=O)OC (centres undefined)	< 22	< 15	< 15	< 15	< 15	< 15	< 15	< 15	18	17	< 15	< 0.1
N#CCC(=O)NC1CCCC1	< 15	< 15	< 15	< 15	< 15	< 15	< 15	< 15	< 15	16	< 15	< 0.1
COc1ccc(NC(=O)CC#N)cc1	< 15	< 15	< 15	< 15	< 15	< 15	16	< 15	< 15	15	< 15	< 0.1
C=CCNC1CCCC1	17	< 15	< 15	< 15	< 15	< 15	< 15	< 15	< 15	< 15	< 15	< 0.1
N#CCC(=O)Nc1ccc([N+](=O)[O-])cc1	< 15	< 15	< 15	< 15	< 15	< 15	< 15	< 15	< 15	< 15	< 15	< 0.1
C[S+](C)CC(=O)Nc1ccc(F)cc1	< 15	< 15	< 15	< 15	< 15	< 15	< 15	< 15	< 15	15	< 15	–
C[S+](C)CC(=O)NCc1ccccc1	< 15	< 15	< 15	< 15	< 15	< 15	< 15	< 15	< 15	< 15	< 15	–
O=C(Nc1ccc([N+](=O)[O-])cc1)n1ccnc1	< 15	< 15	< 15	< 15	< 15	< 15	< 15	< 15	< 15	< 15	< 15	< 0.1

Second part, led by results:

inhibition [1] [%]	inhibition [2] [%]	inhibition [4] [%]	inhibition [5] [%]	inhibition [6] [%]	inhibition [7] [%]	inhibition [8] [%]	inhibition [9] [%]	inhibition [10] [%]	inhibition [11] [%]	inhibition [12] [%]	Compound	Activity [3] [L/mol/s]
< 15	< 15	< 15	< 15	< 15	< 15	18	< 15	< 15	< 15	< 15	CCCCC(NC(=O)CC#N)C(=O)OC (centres undefined)	< 0.1
< 15	< 15	< 15	< 15	< 15	< 15	< 15	< 15	< 15	< 15	< 15	Cc1ccc(NC(=O)CC#N)cc1	< 0.1
< 15	< 15	< 15	< 15	< 15	< 15	< 15	14	< 15	20	< 15	CNC(=O)C[S+](C)C	–
< 15	< 15	< 15	< 15	< 15	< 15	< 15	< 15	< 15	< 15	< 15	C=CCNC	< 0.1
< 15	< 15	< 15	< 15	< 15	< 15	< 15	< 15	< 15	< 15	< 15	C=CCNCc1ccccc1	< 0.1
17	< 15	< 15	< 15	< 15	< 15	< 15	< 15	< 15	< 15	< 15	C=CCNc1ccc(F)cc1	< 0.1
< 15	< 15	< 15	< 15	< 15	< 15	< 15	< 15	< 15	< 15	< 15	N#CCC(=O)Nc1ccc(F)cc1	< 0.1
< 15	< 15	< 15	< 15	< 15	< 15	< 15	< 15	< 15	< 15	< 15	C=CCNC(CCCC)C(=O)OC (centres undefined)	< 0.1
< 15	< 15	< 15	< 15	< 15	< 15	< 15	< 15	< 15	17	< 15	C[S+](C)CC(=O)NC1CCCC1	–
< 15	< 15	< 15	< 15	< 15	< 15	< 15	< 15	< 15	< 15	< 15	C[S+](C)CC(=O)NCCc1ccccc1	–
